Assay results as given in ChEMBL document CHEMBL2390841, “1,1-Difluoroethyl-substituted triazolothienopyrimidines as inhibitors of a human urea transport protein (UT-B): new analogs and binding model” (Bioorg Med Chem Lett, 2013).

Tests used:
Liver microsomes = assay: Metabolic stability in rat liver microsomes assessed as parent compound remaining after 30 mins; format: ADME, Microsome; settings: 0.5 h
Summary of the method: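 Compounds are incubated 30 min with rat liver microsomes plus NADPH, then organic-extracted and analysed by LCMS. Value is percent parent remaining.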

Urea transporter 1 = target: T1, Urea transporter 1 (Mus musculus, UniProt Q8VHL0); assay: Inhibition of UT-B in mouse acetamide-loaded erythrocyte assessed as increase of hypotonic lysis
T1 sequence (Q8VHL0 whole entry): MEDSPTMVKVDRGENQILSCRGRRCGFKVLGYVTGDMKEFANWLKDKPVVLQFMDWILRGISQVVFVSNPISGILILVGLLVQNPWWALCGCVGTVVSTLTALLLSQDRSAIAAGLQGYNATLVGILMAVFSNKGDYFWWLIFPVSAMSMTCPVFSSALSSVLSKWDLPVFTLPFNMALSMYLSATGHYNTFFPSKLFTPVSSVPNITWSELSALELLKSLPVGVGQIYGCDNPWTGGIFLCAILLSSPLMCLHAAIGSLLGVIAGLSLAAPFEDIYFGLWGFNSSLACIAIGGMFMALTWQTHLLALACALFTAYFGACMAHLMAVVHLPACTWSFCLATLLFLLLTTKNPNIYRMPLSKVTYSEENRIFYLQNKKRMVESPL
Summary of the method: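 Erythrocytes preloaded with acetamide are diluted into isosmolar PBS. Hypotonic lysis is read as near-infrared light absorbance; blocking UT-B-mediated acetamide efflux increases lysis. IC50 comes from a fit to a single-site saturation model.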

| SMILES | Stability (Liver microsomes) [%] | IC50 (Urea transporter 1) [nM] |
| --- | --- | --- |
| CCc1ccc(S(=O)(=O)c2nnn3c2nc(NCc2cccs2)c2sccc23)cc1 | < 5 |  |
| CC(F)(F)c1ccc(S(=O)(=O)c2nnn3c2nc(NCc2ccccc2)c2sccc23)cc1 | 79 | > 800 |
| CC(F)(F)c1ccc(S(=O)(=O)c2nnn3c2nc(NCC2CC2)c2sccc23)cc1 | 75 | > 800 |
| CC(F)(F)c1ccc(S(=O)(=O)c2nnn3c2nc(NCC2CCC2)c2sccc23)cc1 | 24 | > 800 |

Second part, the molecule after the results:

| Stability (Liver microsomes) [%] | IC50 (Urea transporter 1) [nM] | SMILES |
| --- | --- | --- |
| 22 | 38 | Cc1csc(CNc2nc3c(S(=O)(=O)c4ccc(C(C)(F)F)cc4)nnn3c3ccsc23)c1 |
| 47 | 43 | CC(F)(F)c1ccc(S(=O)(=O)c2nnn3c2nc(NCc2ccsc2)c2sccc23)cc1 |
| 14 | 353 | CC(F)(F)c1ccc(S(=O)(=O)c2nnn3c2nc(NCc2ccco2)c2sccc23)cc1 |
